Experimental findings from PubChem BioAssay are described below.

A word on the viability: it is a read-out of living cells in per cent, often relative to untreated cells. Broadly, the inhibition is the change of the read-out against control, counted positive when it falls.

Test [1] is described as follows: reduced viability of SK-BR-3 breast cancer cells – cell-based, 24 h, human, pilot screen (AID 572;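 active means viability at or below 10% of carrier control in both of two separate runs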;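 further: compound exposure lasted between 18 and 24 h rather than exactly 24 h; 100% = carrier-treated control wells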). Conditions: SK-BR-3 viability, CellTiter-Glo luminescence, at 10 µM, stronger effect = lower value. (In general: ATP-based viability assays read luminescence as a measure of living cells.)
Test [2] is described as follows: HUVEC growth inhibition – cell-based, human, primary screen (AID 575;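 active means viability at or below 30% in both replicate assays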;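 further: 100% = median of untreated cell wells with 0.1% DMSO on each plate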). The conditions noted are these: HUVEC proliferation, CellTiter-Glo luminescence, 72 h; at 10 µM; stronger effect = lower value. In a few lines:
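system = HUVEC primary cells | amount = 1250 cells/well | buffer or medium = supplemented EBM, 2% fetal bovine serum | dosing = single-point 10 µM, DMSO 0.1% final | times = 72 h compound incubation | detection = CTG luminescence | read-out = % viability relative to median vehicle-well signal on each plate | control set = vehicle and MePR control wells | format = collagen-coated 384-well format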

Test [3] can be described thus: H69AR cell proliferation blockers – human, duplicate replicates, primary screen (AID 580).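 Further: 100% = mean luminescence of untreated wells and 0% = no signal.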 The conditions noted are these: H69AR lung tumor cells viability, ATP luminescence, 72 h; at 10 µM; stronger effect = lower value.
Test [4] in a line: MRP1 drug-resistance reversers in H69AR cells – cell-based, doxorubicin co-treatment, pilot screen (AID 601;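 active means viability loss from added drug above about 55%, and viability with drug at most 40%, in both replicates, limit read from the data, passing the limit was not always enough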). The conditions noted are these: CellTiter-Glo, 72 h, at 10 µM; for differential viability (reversal): stronger effect = higher value.
A short description of test [5]: yeast transport mutant growth inhibition pilot in 384-well plates, post-Golgi transport modulator project (AID 636; in the data active means inhibition above about 31%). Conditions: absorbance 615 nm, about 18 h, stronger effect = higher value.
Test [6] is described as follows: growth suppression of yeast trafficking mutant, preliminary HTS, modulators of trafficking downstream of Golgi apparatus project, 1536-format plate, OD 615 nm (AID 637; in the data active means inhibition above about 30%). The conditions noted are these: yeast transport mutant growth, absorbance 615 nm, 18 h; stronger effect = higher value.
Where [7] appears, read: H69AR cells + 2 uM doxorubicin, measured here: viability with 2 uM doxorubicin, stronger effect = lower value.
[8] abbreviates: H69AR cells, compound alone cytotoxicity.

Calls of active or inactive are those of the source.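 How the source made its calls, unless noted: active means viability at or under a set limit in both replicates, limit being median viability minus 3 SD (cut at about 48% in these data, passing the limit was not always enough); inconclusive means at or under the limit in just one replicate; inactive means at or above the limit in both replicates.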

Consider `Cn1c(=O)c2c(nc(N3CCN(c4ccccc4)CC3)n2CCCc2ccccc2)n(C)c1=O`, for which the viability in test [1] was 68% (inactive); in test [2], 90.6% (inactive); in test [3], 84.1% (inactive); in test [4] (setting [7]) it was 82.2%; in test [4] (setting [8]), 84.1%. Further, the differential viability (reversal) in test [4] (H69AR cells + 2 uM doxorubicin) is 1.85% (inactive). In addition, the inhibition in test [5] was -3.33% (inactive); in test [6], 7.09% (inactive).

`O=C(CSc1nc(N2CCCCC2)nc(N2CCCCC2)n1)Nc1nccs1`: the viability in test [1] was 123% (inactive); in test [2] it was 85.4% (inactive); in test [3], 77.3% (inactive); in test [4] (setting [7]) it was 72.5%; in test [4] (setting [8]), 77.3%. Moreover, the differential viability (reversal) in test [4] (H69AR cells + 2 uM doxorubicin) is 4.8% (inactive). Further, the inhibition in test [5] is -2.21% (inactive); in test [6] it was -7.21% (inactive).

Turning to `CCOc1ccccc1C(=O)Nn1c(C2CCC2)nc2ccccc2c1=O`, the viability was 91% (inactive) in test [1]; 91.1% (inactive) in test [2]; 93.7% (inactive) in test [3]; 112% in test [4] (setting [7]); 93.7% in test [4] (setting [8]). Also, in test [4] (H69AR cells + 2 uM doxorubicin), the differential viability (reversal) was -18% (inactive). Besides, the results for the inhibition in test [5] and in test [6] were -4.11% (inactive) and 2.55% (inactive), respectively.

Regarding `CC1CN(CC(O)COc2ccccc2C(C)(C)C)CC(C)O1` (configuration not stated), the viability in test [1] is 130% (inactive); in test [2] it was 114% (inactive); in test [3], 78% (inactive); in test [4] (setting [7]), 89.3%; in test [4] (setting [8]), 78%. The differential viability (reversal) in test [4] (H69AR cells + 2 uM doxorubicin) was -11.3% (inactive). Also, the inhibition is -0.26% (inactive) in test [5] and 0.49% (inactive) in test [6].

With `O=C(CSc1nc2ccccc2[nH]1)N1CCCCC1`, the viability in test [1] is 106% (inactive); in test [2], 102% (inactive); in test [3], 92.9% (inactive); in test [4] (setting [7]), 83.9%; in test [4] (setting [8]), 92.9%. Further, the differential viability (reversal) in test [4] (H69AR cells + 2 uM doxorubicin) is 8.96% (inactive). Moreover, the inhibition in test [5] was -6.44% (inactive); in test [6], 5.09% (inactive).

Take `O=C(NCC1CCCO1)c1ccc(C(=O)NCC2CCCO2)cc1` (configuration not stated): the viability was 97% (inactive) in test [1]; 108% (inactive) in test [2]; 113% (inactive) in test [3]; 101% in test [4] (setting [7]); 113% in test [4] (setting [8]). For the same molecule, in test [4] (H69AR cells + 2 uM doxorubicin), the differential viability (reversal) was 11.3% (inactive). The inhibition is -6.76% (inactive) in test [5] and -4% (inactive) in test [6].

As for `COc1cccc(OCC(=O)Nc2ccccc2C(N)=O)c1`, the viability in test [1] is 110% (inactive); in test [2] it was 99.9% (inactive); in test [3] it was 97% (inactive); in test [4] (setting [7]), 83.9%; in test [4] (setting [8]), 97%. For the same molecule, in test [4] (H69AR cells + 2 uM doxorubicin), the differential viability (reversal) was 13.1% (inactive). In addition, the inhibition in test [5] is -1.51% (inactive); in test [6], 1.13% (inactive).

In the case of `COc1ccccc1CNC(=O)Nc1cccs1`, the viability in test [1] was 126% (inactive); in test [2], 63.8% (inactive); in test [3] it was 72.1% (inactive); in test [4] (setting [7]) it was 66.5%; in test [4] (setting [8]), 72.1%. Besides, the differential viability (reversal) in test [4] (H69AR cells + 2 uM doxorubicin) was 5.65% (inactive). For the same molecule, the values for the inhibition in test [5] and in test [6] were -0.78% (inactive) and 4.1% (inactive), respectively.

As to `Nc1cc(=O)[nH]c(SCC(=O)Nc2ccc(Br)cc2)n1`, the viability in test [1] was 96% (inactive); in test [2], 101% (inactive); in test [3] it was 90.5% (inactive); in test [4] (setting [7]), 86%; in test [4] (setting [8]) it was 90.5%. The differential viability (reversal) in test [4] (H69AR cells + 2 uM doxorubicin) was 4.49% (inactive). Further, the inhibition in test [5] is -0.52% (inactive); in test [6], -4.1% (inactive).

As for `Cc1cc(N2C(=O)CC(N3CCN(c4ccc(C(=O)c5cccs5)cc4)CC3)C2=O)no1` (configuration not stated), the viability is 96% (inactive) in test [1]; 87.4% (inactive) in test [2]; 87.6% (inactive) in test [3]; 92.6% in test [4] (setting [7]); 87.6% in test [4] (setting [8]). The differential viability (reversal) in test [4] (H69AR cells + 2 uM doxorubicin) was -4.99% (inactive). In addition, the inhibition in test [5] is -3.42% (inactive); in test [6] it was 13.6% (inactive).

Consider `Cc1ccc(S(=O)(=O)N2CCCN(S(=O)(=O)C3CCS(=O)(=O)C3)CC2)cc1` (configuration not stated), for which the viability in test [1] is 124% (inactive); in test [2], 101% (inactive); in test [3] it was 99.1% (inactive); in test [4] (setting [7]), 90.4%; in test [4] (setting [8]) it was 99.1%. Further, the differential viability (reversal) in test [4] (H69AR cells + 2 uM doxorubicin) was 8.77% (inactive). Besides, the inhibition in test [5] is -7.2% (inactive); in test [6], 1.09% (inactive).

As for `CCOC(=O)N1CCC(N(C(=O)Nc2cccc(OC)c2)C(C)CC)CC1` (configuration not stated), the viability in test [1] was 129% (inactive); in test [2] it was 120% (inactive); in test [3] it was 96.9% (inactive); in test [4] (setting [7]), 95.5%; in test [4] (setting [8]), 96.9%. Moreover, the differential viability (reversal) in test [4] (H69AR cells + 2 uM doxorubicin) is 1.43% (inactive). Further, the inhibition in test [5] is -2.21% (inactive); in test [6], 3.11% (inactive).

Regarding `Cn1c(=O)c2c(ncn2CC(O)CO)n(C)c1=O` (configuration not stated), the viability was 117% (inactive) in test [1]; 92.8% (inactive) in test [2]; 107% (inactive) in test [3]; 95% in test [4] (setting [7]); 107% in test [4] (setting [8]). Besides, the differential viability (reversal) in test [4] (H69AR cells + 2 uM doxorubicin) is 12.3% (inactive). Also, the inhibition in test [5] was -5.45% (inactive); in test [6], 3% (inactive).

For the molecule `O=C(CCn1c(=O)oc2ccccc21)N1CCN(c2ccccc2Cl)CC1`, the viability was 72% (inactive) in test [1]; 54.2% (inactive) in test [2]; 11.2% (active) in test [3]; 66.3% in test [4] (setting [7]); 11.2% in test [4] (setting [8]). For the same molecule, in test [4] (H69AR cells + 2 uM doxorubicin), the differential viability (reversal) was -55.1% (inactive). Also, the inhibition in test [5] was 7.3% (inactive); in test [6] it was -2% (inactive).

In the case of `O=C(COC(=O)CCC1CCCC1)Nc1ccc(Cl)cn1`, the viability in test [1] is 107% (inactive); in test [2], 101% (inactive); in test [3], 98.6% (inactive); in test [4] (setting [7]), 93.2%; in test [4] (setting [8]), 98.6%. Moreover, in test [4] (H69AR cells + 2 uM doxorubicin), the differential viability (reversal) was 5.36% (inactive). Further, the inhibition in test [5] is 0% (inactive); in test [6] it was -1.45% (inactive).

For `NC(N)=NC(N)=NCCc1ccccc1`, the viability is 103% (inactive) in test [1]; 104% (inactive) in test [2]; 99.4% (inactive) in test [3]; 99.6% in test [4] (setting [7]); 99.4% in test [4] (setting [8]). The differential viability (reversal) in test [4] (H69AR cells + 2 uM doxorubicin) is -0.22% (inactive). The results for the inhibition in test [5] and in test [6] were 0.65% (inactive) and -0.67% (inactive), respectively.

Consider `O=C(CCCSc1nc2ccccc2s1)NC1=NCCS1`, for which the viability is 86% (inactive) in test [1]; 102% (inactive) in test [2]; 93.7% (inactive) in test [3]; 97.8% in test [4] (setting [7]); 93.7% in test [4] (setting [8]). In addition, in test [4] (H69AR cells + 2 uM doxorubicin), the differential viability (reversal) is -4.02% (inactive). For the same molecule, the inhibition is -7.53% (inactive) in test [5] and 1.82% (inactive) in test [6].

As for `OCCNC1=NCCN1`, the viability in test [1] was 54% (inactive); in test [2], 99.5% (inactive); in test [3], 96.8% (inactive); in test [4] (setting [7]), 90.7%; in test [4] (setting [8]) it was 96.8%. For the same molecule, the differential viability (reversal) in test [4] (H69AR cells + 2 uM doxorubicin) is 6.17% (inactive). The results for the inhibition in test [5] and in test [6] were -7.4% (inactive) and -0.55% (inactive), respectively.

On to `COc1nc(-c2ccc(Cl)cc2)ccc1-c1noc(-c2ccncc2)n1`, for which the viability in test [1] was 109% (inactive); in test [2] it was 103% (inactive); in test [3], 82.4% (inactive); in test [4] (setting [7]), 80.4%; in test [4] (setting [8]), 82.4%. Besides, in test [4] (H69AR cells + 2 uM doxorubicin), the differential viability (reversal) was 1.99% (inactive). The inhibition in test [5] is -6.99% (inactive); in test [6], -7.64% (inactive).
